In ChEMBL document CHEMBL4513216, “Probing the Open Global Health Chemical Diversity Library for Multistage-Active Starting Points for Next-Generation Antimalarials” (ACS Infect Dis, 2020):

Assay: Toxicity liver stage against HepG2, at 10uM
Type: cell-based
Set-up: test concentration 10 uM, cell line HepG2-A16-CD81EGFP
Details: human, HepG2-A16-CD81EGFP cells; read-out: INHIBITION
In short: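 Uninfected HepG2-A16-CD81EGFP cells, 3 × 10^3 per well, 1536-well, plated on prespotted compound at 10 μM final, parasite-free screening media added to match infected plates; puromycin 10 μM positive, DMSO 0.5% negative; run in parallel with 48 h PbLuc assay at 37 °C, 5% CO2; viability by CellTiter-Glo luminescence, normalized to controls.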

SMILES	cytotoxicity at 10 µM [%]
CCc1ncc(C(=O)c2ccc(OC)cc2)n1C	14.5
N[C@@H](Cc1ccccc1)c1nnc(S(=O)(=O)Cc2ccccc2)o1	13.3
CNC(=O)NC(=O)CSc1ccc2c(c1)CCC2	19.6
CN1C[C@H](O)[C@]2(CCN(Cc3ccc(F)c(F)c3)C2)S1(=O)=O	-1.42
CCCNC(=O)Cn1c(-n2nc(C)cc2C)nc(CCC)cc1=O	8.94
COc1ccc(CC(=O)NCC(O)c2sccc2C)cc1OC (stereo unspecified)	11.4
c1ccc2c(c1)CCN(c1nc(N3CCOCC3)c3nn[nH]c3n1)C2	11.6
CN(C)C(=O)CN1CCC2(CCN(C(=O)N3CCCC3)CC2)C1=O	2.7
NC(=O)N1CCC2(CC1)CC(=O)N(CC1CCCO1)c1ccccc12 (stereo unspecified)	5.56
O=C(c1ccsc1)N1CCc2nnc(COc3cncnc3)n2CC1	1.72
Cc1cccc(CN2C[C@@H]3OCCN(S(=O)(=O)N(C)C)[C@@H]3C2)n1	11.2
COC1COC2(CCN(C(=O)c3cscn3)CC2)C1 (stereo unspecified)	6.13
CN(Cc1cccnc1)C1CC2(CCN(C(=O)c3ccnnc3)CC2)C1	5.41
O=C(O)c1nnn(-c2ccccc2)c1-c1ccncc1	2.33
CN(C)CCNC(=O)c1sccc1N(C)S(=O)(=O)c1ccc(Cl)cc1	2.38
Cn1c(=O)c2c(n3ncnc13)NC(=O)CC2c1ccc(F)cc1 (stereo unspecified)	5.64
Cc1cccc(NC(=O)C(C)Oc2ccc3c(c2)OCO3)n1 (stereo unspecified)	-9.25
CCOc1ccc(NC(C)=O)cc1S(=O)(=O)Nc1cc(C)on1	-4.13
COCCNC(=O)c1nnc2ccc(N3CCOCC3)cc2n1	10.8
Cc1nn(C)c2c(NC3CCCC3)nc(C3CC3)nc12	-0.801
CC(=O)c1c(C)nn(S(=O)(=O)c2ccc(F)cc2)c1C	3.25

SMILES	cytotoxicity at 10 µM [%]
Cc1n[nH]c(C)c1CCC(=O)N1CCC(O)(CN2CCOCC2)C1 (stereo unspecified)	3.38
N#CC1(C(=O)N2CCOC(c3ccc(F)cc3)C2)CCCC1 (stereo unspecified)	-3.3
CC(CCc1ccc(F)c(F)c1)NS(=O)(=O)Cc1ccon1 (stereo unspecified)	-7.97
N#Cc1ncn(CCS(=O)(=O)c2ccc(Cl)cc2)n1	-6.74
O=C(CCc1ccsc1)Nc1ccnn1C1CCS(=O)(=O)C1 (stereo unspecified)	9.01
Cc1cc(NC(=O)CCNC(C)(C)c2nc(C)c(C)s2)no1	11.7
Cc1nc2cc(=O)[nH]n2c(C)c1CC(=O)Nc1cn[nH]c1	6.13
O=S(=O)(Cc1ccccc1)c1nnc(N2CCCC2)s1	-6.27
CC1Cc2ccccc2N1Cc1occc1C(=O)NCC(=O)N(C)C (stereo unspecified)	8.13
CSCC(CCO)NC(=O)Nc1ccc(Br)cc1 (stereo unspecified)	-12.2
CC(NCc1ccncc1)c1cc2c(cc1Br)OCCO2 (stereo unspecified)	-1.41
N#Cc1ccc(NCc2cccc(OCC3CCCO3)c2)nc1 (stereo unspecified)	1.25
Cc1nn(C)c(C)c1NC(=O)Nc1cccnc1N1CCCC1	7.31
CN(Cc1cccs1)c1nc2c(cnn2C(C)(C)C)c(=O)[nH]1	9.75
CC1CN(C)CCN1C(=O)c1cnc2onc(CC(C)(C)C)c2c1 (stereo unspecified)	-1.6
Cc1cccc(C2(C(=O)NS(=O)(=O)c3cnn(C)c3)CCCC2)c1	-3.62
NC(=O)NC(CC(=O)NCCc1ccc(F)cc1)c1ccccc1 (stereo unspecified)	-2.39
CCCNC(=O)CSCc1ccc(S(=O)(=O)N(C)C)o1	9.8
Fc1ccc(OCCNC2CCN(Cc3ccccn3)CC2)c(F)c1	-3.26
CCC(C(=O)Nc1ccc2c(C)n[nH]c2c1)N1CCCC1=O (stereo unspecified)	-48.9
Cc1nccn1Cc1cccc(CNC(=O)c2ccn(C)c(=O)c2)c1	5.82

SMILES	cytotoxicity at 10 µM [%]
c1ccc(COC2CCN(c3cncc(-n4cccn4)n3)CC2)cc1	-9.18
CC(c1ccc(Cl)cc1)N1CCN(CCNS(C)(=O)=O)CC1 (stereo unspecified)	-15.3
Cc1ccc(CN2CC[C@H]3CO[C@H](CN(C)C)[C@H]3C2)o1	-114
COCC(=O)NC1CC2(CCN(CCN(C)C)CC2)c2ccccc21 (stereo unspecified)	-113
Cc1cc(C(=O)N2CC[C@H]3[C@@H]2CCC(=O)N3c2ccccc2)no1	-113
N[C@H]1CN(CCCOc2ccccc2)C[C@@H]1C1CC1	0.147
O=C1CCC(C(=O)N2CCOC(Cc3cccc4ccccc34)C2)=NN1 (stereo unspecified)	-3.86
O[C@H]1CCCC[C@@H]1N1CCN(CCCc2ccc3c(c2)OCO3)CC1	-3.69
CC(=O)NCc1cc2n(n1)CCN(Cc1ccccc1OC(F)(F)F)C2	-2.84
CCc1cnc(NCCS(=O)(=O)CC(C)C)nc1	-13
CC[C@H]1CN(C(=O)c2ccc(-n3cnnc3)nc2)CC[C@@]1(C)O	-11.9
Cc1ncc(CN2CCC3(CCCN(CC4CCC4)C3)C2)cn1 (stereo unspecified)	-6.7
CC(C)N1CCC(C(=O)N2CCc3c(nc(CC4CC4)[nH]c3=O)C2)CC1	-4.92
c1ccc(Cc2nc(CNC3CCC4(CCNCC4)CC3)no2)cc1	-17
O=c1c2cccc(C(F)(F)F)c2ncn1C1CCNC1 (stereo unspecified)	-38.3
CNS(=O)(=O)c1ccc(CN2CCC(c3ccncc3)CC2)cc1	10
CC(C)(C)N1CC(C(=O)NCc2cn3cccnc3n2)CC1=O (stereo unspecified)	-0.591
COc1cc(NCC(c2ccccn2)N(C)C)ncn1 (stereo unspecified)	-57.4
Cc1cnc(C(=O)N[C@H]2CN(CCS(C)(=O)=O)C[C@@H]2C2CC2)cn1	17.6
c1cn(CCNc2nc(NC3CC3)nc3c2CCNCC3)nn1	-52.8
Cc1ccc(CCN[C@@H]2c3ccccc3C3(CCNCC3)[C@H]2O)s1	-2.72

SMILES	cytotoxicity at 10 µM [%]
O[C@]12CCNC[C@H]1CN(c1nccc3ccccc13)CC2	12.3
CCNc1nc(C)c(C(=O)N2CCC(C(O)Cc3ccccc3)CC2)s1 (stereo unspecified)	13.5
Cc1ccc(C(=O)N2CCCC(c3cc(C(F)(F)F)[nH]n3)C2)o1 (stereo unspecified)	5.77
CC(C)Oc1ncccc1CNC(=O)N1CCC1	-7.6
CCc1noc(CN2CCN(C(=O)C3CC3)CC2)n1	-1.88
Cc1ccc(C(=O)N2CCN(Cc3ccc(C#N)cc3)CC2)n1C	-9.65
Cc1ccc(-c2nc(CN3CCn4c(nnc4C4CC4)C3)co2)c(C)c1	-24.7
O=C(c1ccc2nncn2c1)N1CCCCC1Cn1cccn1 (stereo unspecified)	-3.11
O=C(CN1C=Nc2ccccc2S1(=O)=O)NCCc1cccs1	-8.55
Cc1cc(CN2CCOC(CN(C)C)C2)no1 (stereo unspecified)	-0.759
Cc1nc(C2CCCN2CCCS(=O)(=O)N(C)C)no1 (stereo unspecified)	-4.69
CN(C(=O)Cc1c[nH]c2ccccc12)C1CCN(c2ccccn2)CC1	9.36
Cc1ccc(C(=O)N2CCCC(NC(=O)C(C)C)C2)c(O)c1 (stereo unspecified)	-7.84
CC1CCN(C(=O)[C@@H]2C[C@@H]3CCN(Cc4nccs4)C[C@H]3O2)CC1	-107
Cc1cc(C)n(CC(=O)NC(Cc2ccsc2)c2ccccn2)c(=O)n1 (stereo unspecified)	-1.91
Cc1cnc(C(=O)N2CCC3(CCN3Cc3ccc(F)cc3)C2)cn1 (stereo unspecified)	-104
COCCN1CCC2(CC1)CC(NC(=O)CN(C)C)c1ccccc1O2 (stereo unspecified)	0.169
Cn1cc(CN2C[C@H](N3CCOCC3)[C@@H]3OCCC[C@@H]32)cn1	5.02
